Data as given in ChEMBL document CHEMBL1137710, “Synthesis and in vitro antitumor activity of new quinoxaline derivatives” (2009).

Key:
Format in all cases: functional
SF-295 = experiment: Growth inhibition of human SF295 cells after 48 hrs by sulforhodamine B assay; conditions: SF-295, 48 h; for TGI: read-out: pTGI (converted)
Method in brief: (§1)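 NCI 60-human-tumor-cell-line panel, with compounds tested over a 5-log dose range. Values are taken from dose-response curves as log10 molar concentrations: GI50 is 50% net growth inhibition, TGI is total growth inhibition, and LC50 is 50% net cell death.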

MDA-MB-231 = experiment: Growth inhibition of human MDA-MB-231 cells after 48 hrs by sulforhodamine B assay; conditions: MDA-MB-231, 48 h; for CC50: read-out: pLC50 (the source's name) (converted); for TGI: read-out: pTGI (converted); method in brief: as §1
SK-MEL-5 = experiment: Growth inhibition of human SK-MEL-5 cells after 48 hrs by sulforhodamine B assay; conditions: SK-MEL-5, 48 h; for CC50: read-out: pLC50 (the source's name) (converted); for TGI: read-out: pTGI (converted); method in brief: as §1
NCI-H460 [1] = experiment: Growth inhibition of human NCI-H460 cells after 48 hrs by sulforhodamine B assay; conditions: NCI-H460, 48 h; for TGI: read-out: pTGI (converted); method in brief: as §1
MDA-MB-435 = experiment: Growth inhibition of human MDA-MB-435 cells after 48 hrs by sulforhodamine B assay; conditions: MDA-MB-435, 48 h; for TGI: read-out: pTGI (converted); method in brief: as §1
TK-10 = experiment: Growth inhibition of human TK10 cells after 48 hrs by sulforhodamine B assay; conditions: TK-10, 48 h; for CC50: read-out: pLC50 (the source's name) (converted); for TGI: read-out: pTGI (converted)
Method in brief: (§2)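 Run in the NCI 60-human-tumour-cell-line panel, tested over a 5-log dose range. Dose–response curves gave three values per cell line, each as a log10 molar concentration: GI50 (50% inhibition of net cell growth), TGI (total inhibition of net growth) and LC50 (50% net cell death). The mean graph midpoint is the arithmetic mean over all lines, with insensitive lines entered at the highest concentration tested.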

[2] = Growth inhibition of human Hs 578T cells after 48 hrs by sulforhodamine B assay; conditions: for CC50: read-out: pLC50 (the source's name) (converted); for TGI: read-out: pTGI (converted); method in brief: as §1
HOP-62 = experiment: Growth inhibition of human HOP62 cells after 48 hrs by sulforhodamine B assay; conditions: HOP-62, 48 h; for TGI: read-out: pTGI (converted); method in brief: as §1
NCI-H522 = experiment: Growth inhibition of human NCI-H522 cells after 48 hrs by sulforhodamine B assay; conditions: NCI-H522, 48 h; for TGI: read-out: pTGI (converted); method in brief: as §1
PC-3 = experiment: Growth inhibition of human PC3 cells after 48 hrs by sulforhodamine B assay; conditions: PC-3, 48 h; for CC50: read-out: pLC50 (the source's name) (converted); for TGI: read-out: pTGI (converted); method in brief: as §1
OVCAR-8 = experiment: Growth inhibition of human OVCAR8 cells after 48 hrs by sulforhodamine B assay; conditions: OVCAR-8, 48 h; for CC50: read-out: pLC50 (the source's name) (converted); for TGI: read-out: pTGI (converted); method in brief: as §1
MCF7 [3] = experiment: Anticancer activity against human MCF7 cells assessed as cell growth at 100 uM after 48 hrs by sulforhodamine B assay; conditions: MCF7, 48 h, read-out: Activity
SNB-19 = experiment: Growth inhibition of human SNB19 cells after 48 hrs by sulforhodamine B assay; conditions: SNB-19, 48 h; for TGI: read-out: pTGI (converted); method in brief: as §2
KM12 = experiment: Growth inhibition of human KM12 cells after 48 hrs by sulforhodamine B assay; conditions: KM12, 48 h; for TGI: read-out: pTGI (converted); method in brief: as §1
UO-31 = experiment: Growth inhibition of human UO31 cells after 48 hrs by sulforhodamine B assay; conditions: UO-31, 48 h; for CC50: read-out: pLC50 (the source's name) (converted); for TGI: read-out: pTGI (converted); method in brief: as §2
CAKI-1 = experiment: Growth inhibition of human Caki1 cells after 48 hrs by sulforhodamine B assay; conditions: CAKI-1, 48 h; for CC50: read-out: pLC50 (the source's name) (converted); for TGI: read-out: pTGI (converted); method in brief: as §1
SK-OV-3 = experiment: Growth inhibition of human SKOV3 cells after 48 hrs by sulforhodamine B assay; conditions: SK-OV-3, 48 h; for CC50: read-out: pLC50 (the source's name) (converted); for TGI: read-out: pTGI (converted); method in brief: as §1
OVCAR-5 = experiment: Growth inhibition of human OVCAR5 cells after 48 hrs by sulforhodamine B assay; conditions: OVCAR-5, 48 h; for CC50: read-out: pLC50 (the source's name) (converted); for TGI: read-out: pTGI (converted); method in brief: as §1
COLO 205 = experiment: Growth inhibition of human COLO205 cells after 48 hrs by sulforhodamine B assay; conditions: COLO 205, 48 h; for TGI: read-out: pTGI (converted); method in brief: as §1
UACC-257 = experiment: Growth inhibition of human UACC257 cells after 48 hrs by sulforhodamine B assay; conditions: UACC-257, 48 h; for CC50: read-out: pLC50 (the source's name) (converted); for TGI: read-out: pTGI (converted); method in brief: as §2
IGROV-1 = experiment: Growth inhibition of human IGROV1 cells after 48 hrs by sulforhodamine B assay; conditions: IGROV-1, 48 h; for CC50: read-out: pLC50 (the source's name) (converted); for TGI: read-out: pTGI (converted); method in brief: as §1
NCI-H322M = experiment: Growth inhibition of human NCI-H322M cells after 48 hrs by sulforhodamine B assay; conditions: for TGI: read-out: pTGI (converted); method in brief: as §1
U-251 = experiment: Growth inhibition of human U251 cells after 48 hrs by sulforhodamine B assay; conditions: U-251, 48 h; for TGI: read-out: pTGI (converted); method in brief: as §2
OVCAR-3 = experiment: Growth inhibition of human OVCAR-3 cells after 48 hrs by sulforhodamine B assay; conditions: OVCAR-3, 48 h; for CC50: read-out: pLC50 (the source's name) (converted); for TGI: read-out: pTGI (converted); method in brief: as §1
SF-268 [4] = experiment: Growth inhibition of human SF268 cells after 48 hrs by sulforhodamine B assay; conditions: SF-268, 48 h; for TGI: read-out: pTGI (converted); method in brief: as §1
MCF7 [5] = experiment: Growth inhibition of human MCF7 cells after 48 hrs by sulforhodamine B assay; conditions: MCF7, 48 h; for CC50: read-out: pLC50 (the source's name) (converted); for TGI: read-out: pTGI (converted); method in brief: as §1
NCI-H460 [6] = experiment: Anticancer activity against human NCI-H460 cells assessed as cell growth at 100 uM after 48 hrs by sulforhodamine B assay; conditions: NCI-H460, 48 h, read-out: Activity
OVCAR-4 = experiment: Growth inhibition of human OVCAR4 cells after 48 hrs by sulforhodamine B assay; conditions: OVCAR-4, 48 h; for CC50: read-out: pLC50 (the source's name) (converted); for TGI: read-out: pTGI (converted); method in brief: as §1
786-0 = experiment: Growth inhibition of human 786-0 cells after 48 hrs by sulforhodamine B assay; conditions: 786-0, 48 h; for CC50: read-out: pLC50 (the source's name) (converted); for TGI: read-out: pTGI (converted); method in brief: as §1
SF-268 [7] = experiment: Anticancer activity against human SF268 cells assessed as cell growth at 100 uM after 48 hrs by sulforhodamine B assay; conditions: SF-268, 48 h, read-out: Activity

## COc1cc(CNc2nc3cc(N)cc(N)c3nc2-c2ccccc2)cc(OC)c1
SF-295
  GI50: 14.1 µM
  LC50 (50% net cell kill): 87.1 µM
  TGI: 35.5 µM
MDA-MB-231
  GI50: 2.09 µM
  CC50: > 100 µM
  TGI: 6.03 µM
SK-MEL-5
  GI50: 12.9 µM
  CC50: > 100 µM
  TGI: 41.7 µM
NCI-H460 [1]
  GI50: 10.5 µM
  LC50 (50% net cell kill): > 100 µM
  TGI: > 100 µM
MDA-MB-435
  GI50: 2.14 µM
  TGI: 4.27 µM
TK-10
  GI50: 24.5 µM
  CC50: > 100 µM
  TGI: 63.1 µM
[2]
  GI50: 8.51 µM
  CC50: > 100 µM
  TGI: > 100 µM
HOP-62
  GI50: 13.5 µM
  LC50: 72.4 µM
  TGI: 31.6 µM
NCI-H522
  GI50: 2.88 µM
  LC50: > 100 µM
  TGI: 22.9 µM
PC-3
  GI50: 3.02 µM
  CC50: > 100 µM
  TGI: 14.5 µM
OVCAR-8
  GI50: 2.82 µM
  CC50: > 100 µM
  TGI: 8.13 µM
MCF7 [3]
  growth at 100 µM: -72%
SNB-19
  GI50: 23.4 µM
  LC50: > 100 µM
  TGI: > 100 µM
KM12
  GI50: 4.27 µM
  LC50 (50% net cell kill): > 100 µM
  TGI: 74.1 µM
UO-31
  GI50: 4.07 µM
  CC50: > 100 µM
  TGI: > 100 µM
CAKI-1
  GI50: 15.8 µM
  CC50: > 100 µM
  TGI: > 100 µM
SK-OV-3
  GI50: 15.1 µM
  CC50: > 100 µM
  TGI: 53.7 µM
OVCAR-5
  GI50: 5.89 µM
  CC50: > 100 µM
  TGI: 29.5 µM
COLO 205
  GI50: 2.4 µM
  LC50 (50% net cell kill): > 100 µM
  TGI: 6.03 µM
UACC-257
  GI50: 25.7 µM
  CC50: > 100 µM
  TGI: > 100 µM
IGROV-1
  GI50: 8.71 µM
  CC50: > 100 µM
  TGI: 56.2 µM
NCI-H322M
  GI50: 44.7 µM
  LC50: > 100 µM
  TGI: > 100 µM
U-251
  GI50: 5.13 µM
  LC50 (50% net cell kill): > 100 µM
  TGI: > 100 µM
OVCAR-3
  GI50: 1.86 µM
  CC50: > 100 µM
  TGI: 4.57 µM
SF-268 [4]
  GI50: 5.37 µM
  LC50: > 100 µM
  TGI: > 100 µM
MCF7 [5]
  GI50: 8.32 µM
  CC50: > 100 µM
  TGI: > 100 µM
NCI-H460 [6]
  growth at 100 µM: -1%
OVCAR-4
  GI50: 0.0141 µM
  CC50: 3.24 µM
  TGI: 0.977 µM
786-0
  GI50: 12.6 µM
  CC50: > 100 µM
  TGI: 44.7 µM
SF-268 [7]
  growth at 100 µM: -28%

## COc1cc(OC)cc(Oc2nc3cc(N)cc(N)c3nc2-c2ccccc2)c1
SF-295
  GI50: 2.19 µM
  TGI: 8.51 µM
MDA-MB-231
  GI50: 3.98 µM
  CC50: 87.1 µM
  TGI: 21.9 µM
SK-MEL-5
  GI50: 1.91 µM
  CC50: 24.5 µM
  TGI: 6.46 µM
NCI-H460 [1]
  GI50: 2.95 µM
  TGI: 12.6 µM
MDA-MB-435
  GI50: 0.389 µM
  TGI: 1.82 µM
MDA-MB-435; read-out: pLC50 (the source's name) (converted)
  CC50: 5.01 µM
TK-10
  GI50: 28.2 µM
  CC50: > 100 µM
  TGI: 57.5 µM
[2]
  GI50: 1.32 µM
  CC50: 25.7 µM
  TGI: 4.17 µM
HOP-62
  GI50: 2.14 µM
  TGI: 12.9 µM
NCI-H522
  GI50: 0.891 µM
  TGI: 4.27 µM
PC-3
  GI50: 10.2 µM
  CC50: 72.4 µM
  TGI: 27.5 µM
OVCAR-8
  GI50: 2.88 µM
  CC50: 50.1 µM
  TGI: 16.2 µM
MCF7 [3]
  growth at 100 µM: 0%
SNB-19
  GI50: 2.51 µM
  TGI: 12.6 µM
KM12
  GI50: 1.02 µM
  TGI: 6.03 µM
UO-31
  GI50: 11.5 µM
  CC50: 72.4 µM
  TGI: 28.8 µM
CAKI-1
  GI50: 16.2 µM
  CC50: 79.4 µM
  TGI: 36.3 µM
SK-OV-3
  GI50: 3.47 µM
  CC50: 69.2 µM
  TGI: 16.2 µM
OVCAR-5
  GI50: 3.24 µM
  CC50: 40.7 µM
  TGI: 16.2 µM
COLO 205
  GI50: 10.7 µM
  TGI: 22.4 µM
UACC-257
  GI50: 2.19 µM
  CC50: 37.2 µM
  TGI: 12.3 µM
IGROV-1
  GI50: 2.63 µM
  CC50: 38 µM
  TGI: 12.3 µM
NCI-H322M
  GI50: 2.24 µM
  TGI: 15.1 µM
U-251
  GI50: 2.63 µM
  TGI: 10.7 µM
OVCAR-3
  GI50: 2.24 µM
  CC50: 55 µM
  TGI: 8.71 µM
SF-268 [4]
  GI50: 1.74 µM
  TGI: 7.08 µM
MCF7 [5]
  GI50: 1.7 µM
  CC50: 14.5 µM
  TGI: 4.57 µM
NCI-H460 [6]
  growth at 100 µM: 2%
OVCAR-4
  GI50: 2.88 µM
  CC50: 58.9 µM
  TGI: 16.2 µM
786-0
  GI50: 15.1 µM
  CC50: > 100 µM
  TGI: 41.7 µM
SF-268 [7]
  growth at 100 µM: 1%
